Where two headings read alike, the source gives them in different places.
Tests used:
[1] = system: HUVEC monolayers; assay type: cell-based, human; details: 0.1 h after MDS stimulation (1 mA/cm^2 for 7 min)
[2] = system: major organs (heart, lung, liver, kidney, spleen); assay type: in vivo, rats
How it was run: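 Major organs (heart, lung, liver, kidney, spleen) were taken at the end of the treatment experiment. They were photographed and weighed (n = 3, one-way ANOVA), then paraffin-embedded, serially sectioned and H&E-stained.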

[3] = post-SCI, cited from earlier work
[4] = system: OVX OP rat models; assay: Histology of distal femurs; assay type: in vivo, Sprague–Dawley rats
How it was run: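 Female Sprague–Dawley rats, 12 weeks old, under pentobarbital anaesthesia. Bilateral ovariectomy via dorsal midline incision; sham rats had matching adipose tissue removed. Rats received PBS or PTH by different delivery methods for 4 weeks. Distal femurs were decalcified 3 weeks, paraffin-embedded and serially sectioned. Stains: H&E, Masson, TRAP kit, and IHC for Col1 (1:100), Ocn (1:200) and Ctsk (1:50). Positive cells per bone surface counted, n = 5, one-way ANOVA.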

[5] = system: OVX OP rat models; assay: Plasma bone turnover markers PINP and CTX-I by Elisa in OVX rats; assay type: in vivo, Sprague–Dawley rats; details: n = 5
[6] = stated consistent with own SCI-PTH group

## CC(=O)OCOC(=O)CN(CC(=O)OCOC(C)=O)c1ccccc1OCCOc1ccccc1N(CC(=O)OCOC(C)=O)CC(=O)OCOC(C)=O [BAPTA‐AM]
[1]; inhibitor 20 µM
  increase in intracellular SFs and disappearance of VE-cadherin fluorescence during the electro-stimulated phase: blocked

## C[C@@H](N)[C@H]1CC[C@H](C(=O)Nc2ccncc2)CC1 [Y27632]
[1]; inhibitor 15 µM
  increase in intracellular SFs and disappearance of VE-cadherin fluorescence during the electro-stimulated phase: blocked

## N.N.N.N.N.N.N.N.N.N.N.N.N.N.[Cl-].[Cl-].[Cl-].[Cl-].[Cl-].[Cl-].[O-2].[O-2].[Ru+3].[Ru+3].[Ru+4] [ruthenium red]
[1]; inhibitor 20 µM
  increase in intracellular SFs and disappearance of VE-cadherin fluorescence during the electro-stimulated phase: blocked

## Human parathyroid hormone (1–34) [PTH]
[2]; MDS-PTH group after one month of PTH treatment, H&E
  histopathological analysis of visceral organs: no structural disruption
[2]; MDS-PTH group compared to SCI-PBS and SCI-PTH groups after one month of PTH treatment, n = 3
  appearance or weight of major organs: no significant difference
[3]
  subcutaneous residue: approximately 20%
[3]; [6]
  elimination time: 4 h
  time to plasma Cmax: 30 min
[4]; MDS-PTH group compared to SCI-PTH group, IHC and Trap staining, n = 5
  Ctsk+ and Trap+ osteoclasts per bone surface: dramatically fewer
[4]; MDS-PTH group compared to SCI-PTH group, OVX rats, 40 µg k^−1g once daily for one month
  new bone formation (H&E and Masson's staining): significantly promoted
[4]; MDS-PTH group compared with OVX group, IHC, n = 5
  Col+ and OCN+ osteoblasts per bone surface: more
[4]; SCI-PTH group compared with OVX group, IHC, n = 5
  Col+ and OCN+ osteoblasts per bone surface: more
[4]; SCI-PTH versus MDS-PTH groups, IHC, n = 5
  Col+ and OCN+ osteoblasts per bone surface, difference between delivery methods: no significant difference
[5]; MDS-PTH group compared to OVX group
  bone formation marker PINP: increased notably
[5]; MDS-PTH group compared to SCI-PTH group
  bone resorption marker CTX-I: significantly lower
[5]; SCI-PTH group compared to OVX group
  bone formation marker PINP: increased notably
[5]; SCI-PTH versus MDS-PTH groups
  bone formation marker PINP, difference between delivery methods: no significant difference

— PMC11926516 (Small Methods, 2024)
